Assay results: ChEMBL document CHEMBL4513216, “Probing the Open Global Health Chemical Diversity Library for Multistage-Active Starting Points for Next-Generation Antimalarials” (ACS Infect Dis, 2020)

Test: Toxicity liver stage against HepG2, at 10uM
Format: cell-based
Parameters: test concentration 10 uM, cell line HepG2-A16-CD81EGFP
Settings: human, HepG2-A16-CD81EGFP cells; read-out: INHIBITION
Summary of the method: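 Uninfected HepG2-A16-CD81EGFP cells, 3 × 10^3 per well, 1536-well, plated on prespotted compound at 10 μM final, parasite-free screening media added to match infected plates; puromycin 10 μM positive, DMSO 0.5% negative; run in parallel with 48 h PbLuc assay at 37 °C, 5% CO2; viability by CellTiter-Glo luminescence, normalized to controls.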

| Compound | cytotoxicity at 10 µM |
| --- | --- |
| Cc1ccc(-c2c[nH]c([C@@H]3COCCN3Cc3cccnc3)n2)cc1 | 0.283% |
| O=C(NCCC1=CCCCC1)c1ccc(-n2cccc2)nc1 | -1.46% |
| CC1CN(c2ncccc2C(=O)N[C@@H]2CCCc3ccccc32)CCN1 (stereo partly specified) | 10.7% |
| CNC(=O)c1nc(CC(=O)Nc2cccc(C(F)(F)F)c2)no1 | -6.96% |
| Cc1nn(-c2ccc(C(=O)O)cc2)c2c1C(C(C)C)SCC(=O)N2 (stereo unspecified) | -3.58% |
| CCN1C(=O)CCC12CCN(S(=O)(=O)c1ccccc1)CC2 | -4.9% |
| CC(C)C(=O)NC1COC2(CCN(C(=O)c3cccnc3)CC2)C1 (stereo unspecified) | 4.26% |
| Cn1cccc1C(=O)N1C[C@H]2CN(Cc3cccnc3)C[C@H]2C1 | 3.94% |
| O=C(C1CCOCC1)N1CC[C@@H](O)[C@@H]1Cc1ccncc1 | -2.36% |
| CCN(C(=O)c1nc2c(s1)CCCN2Cc1ccccc1)C(C)C | 14.2% |
| Cc1nc(CNCC2COCc3c(-c4ccoc4)nnn3C2)cs1 (stereo unspecified) | 8.22% |
| Cc1ncnc2c1CCN(C(=O)c1cccnc1)CC2 | 8.36% |
| CN1CCN(C(=O)c2cc(-c3cnc(N4CCCC4)nc3)cn2C)CC1 | -1.43% |
| CC(C)NC(=O)N1CCN(C(=O)NC(C)C)CC2(CNC(=O)C2)C1 | 3.3% |
| Cc1cc(NCCO)nc(N2CCCC2)c1C#N | -7.02% |
| Cc1cc(O)c(OCC(=O)/N=c2/[nH]c3c(s2)CCC3)cn1 | 10.4% |
| Cc1n[nH]c2c1C(c1cnn(C)c1)SCC(=O)N2 (stereo unspecified) | 7.7% |
| CN1C(=O)C(C)(C)COc2cc(NS(=O)(=O)Cc3ccccc3)ccc21 | -7.79% |
| CN(C)C(=O)N1CCc2c(nnn2C)C1COCc1ccccc1 (stereo unspecified) | -8.39% |

| Compound | cytotoxicity at 10 µM |
| --- | --- |
| CS(=O)(=O)Nc1nn(Cc2ccc(F)cc2)cc1Br | 5.88% |
| O=C(CCn1ncc2c(Cl)cccc21)NCCCn1cccn1 | 6.25% |
| Cc1cc(C(=O)NCc2cccs2)nc(N2CCCC2)n1 | -0.438% |
| COc1ccc(S(=O)(=O)N2CCOC(C)(C(N)=O)C2)cc1 (stereo unspecified) | 5.49% |
| O=C(C1CC1)N1CCCC(C2=Nc3ccccc3S(=O)(=O)N2)C1 (stereo unspecified) | -1.45% |
| Cc1noc(C)c1-c1cc(CCC2CN(CCC(N)=O)CCO2)ncn1 (stereo unspecified) | 6.11% |
| CCn1c(SC)nnc1C1CCN(C(=O)N2CCCC2)CC1 | -0.78% |
| CS(=O)(=O)c1cncnc1C1CCCN(C(=O)NCc2ccccc2)C1 (stereo unspecified) | -0.375% |
| Cc1ccnn1CCC(=O)N1CCCC2(C1)NC(=O)c1ccccc1O2 (stereo unspecified) | -0.776% |
| COCCN(CCOC)c1ncc(C#N)cc1Cl | 2.8% |
| CSC(C)C(=O)Nc1ccnn1-c1ccccc1C (stereo unspecified) | -12.5% |
| O=C(NC1(C(=O)NCC2CC2)CCCC1)C1Cc2cc(F)ccc2O1 (stereo unspecified) | 8% |
| Cc1c(NC(=O)NCCO)cccc1OC1CCCC1 | -2.25% |
| CCOCCC(=O)N(CCC#N)c1ccc(C)c(C)c1 | 4.06% |
| CS(=O)(=O)CCN1CCc2c(ncn2C2CC2)C1 | -6.06% |
| Brc1ccc(C2(NCc3noc(C4CC4)n3)CCC2)cc1 | 13.3% |
| CNC(=O)N1CCCCC1CCNS(C)(=O)=O (stereo unspecified) | -3.41% |
| Cc1ccc(F)cc1C(=O)N1CCN(S(C)(=O)=O)[C@@H](C)C1 | -2.53% |
| Cc1occc1CNC(=O)C1CCN(C(=O)OC(C)(C)C)C1 (stereo unspecified) | 3.67% |

| Compound | cytotoxicity at 10 µM |
| --- | --- |
| CC(C)(C)c1noc(CN2CCN(C(=O)c3ccco3)CC2)n1 | -15.8% |
| CCC(C)C(=O)NCCCn1nc(C)cc1C (stereo unspecified) | 0.0879% |
| Cc1ccc(CNCC2CCN(CCO)CC2)cc1 | -6.14% |
| Cc1nccn1-c1cc(CNC(=O)COCC2CC2)ccn1 | 2.37% |
| CS(=O)(=O)CCN(CC1CCCO1)C1CCCC1 (stereo unspecified) | 4.4% |
| COCCOc1ccc(NCc2cccc3cn[nH]c23)cn1 | 5.04% |
| CS(=O)(=O)CCNCc1ccc(OCc2cscn2)cc1 | -136% |
| O=C1CN(C(=O)C2CCCOC2)CCN1Cc1ccc(Cl)cc1 (stereo unspecified) | -152% |
| Cc1cnn(CCNCCCOc2ccc(C#N)cc2)c1 | -0.222% |
| COc1cc(C(=O)N(Cc2ccco2)C2CC2)cc2c1OCCO2 | 2.35% |
| O=C1NCCO[C@H]2CN(C(=O)Cc3ccco3)CC[C@@H]12 | -105% |
| O=C(c1ccnnc1)N1C[C@H](OCC2CC2)[C@H]2COC[C@H]21 | 0.0658% |
| COCC1CC2(CCN(Cc3ccccn3)CC2)CN1C(C)C (stereo unspecified) | -7.16% |
| Cc1cnccc1N1CCCN(C(=O)CCCn2ccnc2C)CC1 | -5.39% |
| O=C(Nc1nc(-c2ccccc2)ns1)N1CCN(C(=O)C2CC2)CC1 | -150% |
| C=C(C)COc1ccccc1C(=O)NCc1nc(C)cc(=O)[nH]1 | -3.7% |
| CN(C)C(C(=O)NCCSc1ncn[nH]1)c1cccc(F)c1 (stereo unspecified) | -1.64% |
| CN1CCC(O)(CNC(=O)c2cc(COc3cccc(F)c3)[nH]n2)CC1 | 2.91% |
